Test results reported in ChEMBL document CHEMBL4382296, “Synthesis, Profiling, and in Vivo Evaluation of Cyclopeptides Containing N-Methyl Amino Acids as Antiplasmodial Agents” (ACS Med Chem Lett, 2019).
Values after ≈ are worked out from the molar mass of the structure shown. Active and inactive are the calls of the source. No cut-off for these calls is given here. Where a SMILES comes first, the peptide text is derived from it. [ ]: non-standard residue; d: D form. The star is where a group is joined. Trt = c1ccc(C(c2ccccc2)(c2ccccc2)*)cc1; Sar = CNCC(=O)O; tBu = CC(C)(C)*

Tests used:
[1] = n-Octanol/water partition coefficient, log D of compound at pH 7.4 by UV-HPLC analysis
[2] = Solubility of the compound in pH 7.4 phosphate buffered saline after 2 hrs by UV-HPLC analysis; format: physicochemical
In short: (§1)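 Solubility was measured in PBS pH 7.4 and at pH 1.0, in μM, n = 2.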

[3] = Solubility of the compound in pH 1 0.1M HCl after 2 hrs by UV-HPLC analysis; format: physicochemical; in short: as §1
[4] = Permeability of the compound in pH 7.4 phosphate buffered saline at 20 uM after 20 hrs by PAMPA; format: ADME; conditions: for Papp at 20 h, 20 µM: PAMPA, pH 7.4, read-out: permeability; for permeability: pampa, pH 7.4, 20 h, 20 µM, BLD = below limit of detection
In short: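 PAMPA giving experimental permeability Pe (×10–6 cm/s), n = 3. The limit of quantitation in the acceptor compartment was 0.02 or 0.03 μM.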

[5] = tested on: Plasmodium falciparum; experiment: Anti-plasmodial activity against chloroquine-sensitive Plasmodium falciparum 3D7 infected in erythrocytes after 72 hrs by SYBR green dye based fluorescence assay; format: functional, organism-based; conditions: 3D7, 72 h
In short: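 P. falciparum 3D7 (drug-sensitive) grown in erythrocytes; growth read by SYBR Green fluorescence; EC50 reported as mean ± SD of n = 2.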

[6] = tested on: Plasmodium falciparum; experiment: Antiplasmodial activity against chloroquine-resistant Plasmodium falciparum K1 infected in human erythrocytes assessed as reduction in [3H]hypoxanthine incorporation pretreated for 24 hrs followed by [3H]hypoxanthine addition and measured after 24 hrs by liquid scintillation counting method; format: functional, organism-based
In short: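 Chloroquine-resistant P. falciparum K1 in erythrocytes incubated with compound for 24 h; growth read as 3H-hypoxanthine incorporation; EC50 reported as mean ± SD of n = 2.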

[7] = Selectivity index, ratio of IC50 for mouse J774 cells to EC50 for chloroquine-resistant Plasmodium falciparum K1 infected in human erythrocytes; format: toxicity, cell-based; conditions: read-out: Ratio IC50/EC50
[8] = Selectivity index, ratio of IC50 for human HepG2 cells to EC50 for chloroquine-sensitive Plasmodium falciparum 3D7 infected in erythrocytes; format: toxicity, cell-based; conditions: read-out: Ratio IC50/EC50
In short: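 Selectivity index is HepG2 cytotoxicity IC50 divided by EC50 against drug-sensitive P. falciparum 3D7. Parasite EC50 came from a SYBR Green growth assay, with values as the mean of n = 2.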

[9] = tested on: Plasmodium falciparum; experiment: Plasmodicidal activity against Plasmodium falciparum 3D7A infected in CFDA-SE-labelled erythrocytes assessed as parasite killing at 10 times EC50 treated for 24 to 48 hrs following media refreshment for every 24 hrs by FACS analysis; format: functional, organism-based
In short: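 Viability was judged by the ability of drug-treated parasites to make new invasions of prestained human RBCs. New invasions were quantified by double-colorimetric FACS. Drug treatment used two time points to separate rapidly parasiticidal from moderate or slow acting agents.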

[10] = tested on: Plasmodium berghei; experiment: Antiplasmodial activity against exoerythrocytic-stage of Plasmodium berghei ANKA infected in human HepG2 cells expressing CD81 pretreated with cells for 18 hrs followed by parasite infection and measured after 48 hrs by brightglo-luminescence assay; format: functional, organism-based
[11] = tested on: Plasmodium berghei; experiment: Antiplasmodial activity against Plasmodium berghei NK65 infected in Swiss mouse assessed as reduction in parasitemia at 50 mg/kg, po administered once daily for 3 consecutive days post infection measured on day 5 post infection relative to control; format: functional; design: scale not given: the % may be the effect or the level left
In short: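 Suppressive test in Swiss outbred mice inoculated with P. berghei NK65-infected red blood cells. A single oral dose of 50 mg·kg–1 was given on each of days 2, 3 and 4. Control groups received chloroquine or vehicle. Parasitemia reduction was read on day 5 and followed until day 9.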

[12] = tested on: Plasmodium berghei; experiment: Antiplasmodial activity against Plasmodium berghei NK65 infected in Swiss mouse assessed as reduction in parasitemia at 50 mg/kg, po administered once daily for 3 consecutive days post infection measured on day 9 post infection; format: functional, organism-based
In short: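 Four-day suppressive test: Swiss outbred mice inoculated with P. berghei NK65-infected red blood cells, then given a single oral 50 mg/kg dose on each of days 2, 3 and 4. Chloroquine-treated and vehicle-treated groups served as controls. Parasitemia was measured on day 5 and followed to day 9.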

[13] = Plasma concentration in Swiss albino mouse at 50 mg/kg, po after 0.5 to 12 hrs by LC-MS/MS analysis; format: ADME, organism-based; conditions: in vivo
In short: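 Male Swiss Albino mice received a solution formulation of the compound as one oral dose of 50 mg/kg. Blood was sampled at 0.25, 0.5, 1, 2, 4, 6, 8, 12 and 24 h, and plasma levels were measured (LLOQ 5.16 ng/mL). Values are means, n = 3.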

Structure (SMILES)	logD [1]	solubility at 2 h [2] [µM]	solubility at 2 h [3] [µM]	Papp at 20 h, 20 µM [4] [×10⁻⁶ cm/s]	EC50 [5] [nM]	EC50 [6] [nM]	EC90 [6] [nM]	selectivity ratio [7]	selectivity ratio [8]	Activity [9]	EC50 [10] [nM]	permeability [4]	Activity [11] [%]	Activity [12]	Cp [13] [ng/mL]
CN1CC(=O)N[C@@H](CSC(c2ccccc2)(c2ccccc2)c2ccccc2)C(=O)N[C@@H](CSC(c2ccccc2)(c2ccccc2)c2ccccc2)C(=O)N(C)CC(=O)N[C@@H](COC(C)(C)C)C1=O (cyclo(C(Trt)C(Trt)[Sar]S(tBu)[Sar]))	7.7	0.12 (≈ 0.117 µg/mL)	0.21 (≈ 0.205 µg/mL)	2											
CN1CC(=O)N[C@@H](CSC(c2ccccc2)(c2ccccc2)c2ccccc2)C(=O)N[C@@H](Cc2ccccc2)C(=O)N[C@@H](COC(C)(C)C)C(=O)N(C)CC(=O)N[C@@H](CSC(c2ccccc2)(c2ccccc2)c2ccccc2)C1=O (cyclo(C(Trt)FS(tBu)[Sar]C(Trt)[Sar]))	8	0.71 (≈ 0.798 µg/mL)	5.32 (≈ 5.98 µg/mL)	0.2	1.8	9	59	> 11000	> 140000	inactive	335				
CN1CC(=O)N[C@@H](CSC(c2ccccc2)(c2ccccc2)c2ccccc2)C(=O)NCC(=O)N[C@@H](CSC(c2ccccc2)(c2ccccc2)c2ccccc2)C(=O)NCC(=O)N[C@@H](CCC(=O)O)C1=O (cyclo(C(Trt)GC(Trt)GE[Sar]))	3.1				5400				> 46			Bld			
C[C@@H](OC(C)(C)C)[C@@H]1NC(=O)CNC(=O)[C@H](CSC(c2ccccc2)(c2ccccc2)c2ccccc2)NC(=O)CNC(=O)[C@H](CSC(c2ccccc2)(c2ccccc2)c2ccccc2)NC(=O)CN(C)C1=O (cyclo(C(Trt)GC(Trt)GT(tBu)[Sar]))	5.8	0.94 (≈ 0.971 µg/mL)	1.17 (≈ 1.21 µg/mL)	0.6	3.8	8	39	> 12500	> 66000						
CN1CC(=O)N[C@@H](CSC(c2ccccc2)(c2ccccc2)c2ccccc2)C(=O)NCC(=O)N[C@@H](CSC(c2ccccc2)(c2ccccc2)c2ccccc2)C(=O)N(C)CC(=O)N[C@@H](CCC(=O)O)C1=O (cyclo(C(Trt)GC(Trt)[Sar]E[Sar]))					210							Bld			
C[C@@H](OC(C)(C)C)[C@@H]1NC(=O)CN(C)C(=O)[C@H](CSC(c2ccccc2)(c2ccccc2)c2ccccc2)NC(=O)CNC(=O)[C@H](CSC(c2ccccc2)(c2ccccc2)c2ccccc2)NC(=O)CN(C)C1=O (cyclo(C(Trt)GC(Trt)[Sar]T(tBu)[Sar]))	6	0.38 (≈ 0.398 µg/mL)	3.46 (≈ 3.62 µg/mL)	1	0.25	0.008	1		> 1e+06				71	Active	> 9
CN1CC(=O)N[C@@H](CSC(c2ccccc2)(c2ccccc2)c2ccccc2)C(=O)N(C)CC(=O)N[C@@H](CSC(c2ccccc2)(c2ccccc2)c2ccccc2)C(=O)N(C)CC(=O)N[C@@H](CCC(=O)O)C1=O (cyclo(C(Trt)[Sar]C(Trt)[Sar]E[Sar]))	3.9	437 (≈ 451 µg/mL)	28.3 (≈ 29.3 µg/mL)	0.2	12	0.2	4	500000	> 20000				66	Active	
CN1CC(=O)N[C@@H](CSC(c2ccccc2)(c2ccccc2)c2ccccc2)C(=O)N(C)CC(=O)N[C@@H](CSC(c2ccccc2)(c2ccccc2)c2ccccc2)C(=O)N(C)CC(=O)N[C@@H](COC(C)(C)C)C1=O (cyclo(C(Trt)[Sar]C(Trt)[Sar]S(tBu)[Sar]))	6.3	0.18 (≈ 0.189 µg/mL)	0.74 (≈ 0.775 µg/mL)	0.3	1.4	0.13	4	> 770000	> 180000						
C[C@@H](OC(C)(C)C)[C@@H]1NC(=O)CN(C)C(=O)[C@H](CSC(c2ccccc2)(c2ccccc2)c2ccccc2)NC(=O)CN(C)C(=O)[C@H](CSC(c2ccccc2)(c2ccccc2)c2ccccc2)NC(=O)CN(C)C1=O (cyclo(C(Trt)[Sar]C(Trt)[Sar]T(tBu)[Sar]))	3.7	0.55 (≈ 0.584 µg/mL)	0.38 (≈ 0.403 µg/mL)	0.2	1	0.04	1	> 2.5e+06	> 250000	inactive	18				
C[C@@H]1CC[C@H]2[C@@H](C)C(=O)O[C@@H]3O[C@@]4(C)CC[C@@H]1[C@]32OO4 [ARTEMISININ]						20									
C[C@H]1[C@H](OC(=O)CCC(=O)O)O[C@@H]2O[C@@]3(C)CC[C@H]4[C@H](C)CC[C@@H]1[C@@]24OO3 [ARTESUNATE]					5	3									
O=C1C(O)=C([C@H]2CC[C@H](c3ccc(Cl)cc3)CC2)C(=O)c2ccccc21 [ATOVAQUONE]										inactive	2.8				
CCN(CC)CCCC(C)Nc1ccnc2cc(Cl)ccc12 (stereo not given) [CHLOROQUINE]						470									
CCc1nc(N)nc(N)c1-c1ccc(Cl)cc1 [PYRIMETHAMINE]					35					inactive					
